Results from different studies.
Each line is one published result; the experiments were not run side by side.

Structure (SMILES) | cell line | assay | conditions | IC50 [µM]
CC(=O)O[C@@]12CO[C@@H]1C[C@H](O)[C@@]1(C)C(=O)[C@H](O)C3=C(C)[C@@H](OC(=O)[C@H](O)[C@@H](NC(=O)OC(C)(C)C)c4ccccc4)C[C@@](O)([C@@H](OC(=O)c4ccccc4)[C@H]21)C3(C)C | MDA-MB-436 | cell growth or viability, ATP luminescence | 72 h | 0.0037
COc1cc(/C=C/C(=O)/C=C(O)/C=C/c2cccc3cnccc23)ccc1O | CHO-K1 | cell growth or viability, SRB | 72 h | 32.6
Cc1ccc2nc(-c3ccc(Cl)cc3)n(Cc3ccccc3)c2c1 | human Rhabdomyosarcoma cell | cell growth or viability, MTT | – | 4.83
COc1cc([C@@H]2c3cc4c(cc3[C@@H](O[C@@H]3O[C@@H]5CO[C@@H](C)O[C@H]5[C@H](O)[C@H]3O)[C@H]3COC(=O)[C@H]23)OCO4)cc(OC)c1O | SMMC-7721 | cell growth or viability, MTT | 48 h | 8.12
Cc1[nH]c(/C=C2\C(=O)Nc3ccc(S(=O)(=O)N(C)c4cccc(Cl)c4)cc32)c(C)c1C(=O)N1CCN(C)CC1 | Rh30 | cell growth or viability | 72 h | 4.7
COc1ccccc1CNCC(O)COc1cccc2[nH]c3ccccc3c12 (stereo not shown) | NCI-H1299 | cell growth or viability, CCK-8 | 72 h | 14.8
COc1cccc2c1C(=O)c1c(O)c3c(c(O)c1C2=O)C[C@@](O)(C(=O)CO)C[C@@H]3O[C@H]1C[C@H](N)[C@H](O)[C@H](C)O1 | CHO-K1 | cell growth or viability, MTT | 72 h | 2.5
COc1ccccc1/C=C/CNCC(O)COc1cccc2ccccc12 (stereo not shown) | NCI-H1299 | cell growth or viability, CCK-8 | 72 h | 19.8
Cn1nnc2c(Cl)ncn2c1=O | D54 | cell growth or viability, resazurin | 7 days | 21
O=C(/C=C(/C=C/c1cccnc1)NC1CCCCC1)/C=C/c1cccnc1 | CHO-K1 | cell growth or viability, SRB | 72 h | 20.4
CSc1ccc(-c2nc3ccc(C)cc3n2Cc2ccccc2)cc1 | human Rhabdomyosarcoma cell | cell growth or viability, MTT | – | 31.7
COc1cc(/C=C/C(=O)CC(=O)/C=C/c2ccc(O)c(OC)c2)ccc1O | CHO-K1 | cell growth or viability, MTT | 72 h | 21.3
CCN(CC)C(=O)c1ncn2c(=O)n(C)nnc12 | D54 | cell growth or viability, resazurin | 7 days | 13
CC(C)(C)Nc1c(-c2ccc([N+](=O)[O-])cc2)nc2ccccn12 | Vero | cell growth or viability, MTT | 48 h | 85
Brc1ccc(Nc2nc(NCCc3ccccc3)nc(NCCc3ccccc3)n2)cc1 | SK-BR-3 | cell growth or viability, SRB | 72 h | 25.3
COCCNC(=C\C(=O)/C=C/c1cccnc1)/C=C/c1cccnc1 | CHO-K1 | cell growth or viability, SRB | 72 h | 71.7
Cc1ccc2nc(-c3ccc([N+](=O)[O-])cc3)n(Cc3ccccc3)c2c1 | human Rhabdomyosarcoma cell | cell growth or viability, MTT | – | 8.45
COc1cc(/C=C/C(=O)/C=C(O)/C=C/c2ccccn2)ccc1O | CHO-K1 | cell growth or viability, MTT | 72 h | 25.2
COc1ccc2c(c1)NC(=O)CN2c1nc(C)nc2c1CCC2 | M14 | cell growth or viability | 72 h | 0.0014
CC(C)C[C@H](NC(=O)[C@H](Cc1ccccc1)NC(=O)c1cnccn1)B(O)O | SNU-840 | cell growth or viability, ATP luminescence | – | 0.0081
CN(C)c1ccc(-c2nc3ccccn3c2NC(C)(C)C)cc1 | Vero | cell growth or viability, MTT | 48 h | 87
O=C(/C=C(O)/C=C/c1ccncc1)/C=C/c1c[nH]c2ccccc12 | CHO-K1 | cell growth or viability, MTT | 72 h | 42.9
COc1ccccc1/C=C/CNCC(O)COc1cccc2[nH]ccc12 (stereo not shown) | NCI-H1299 | cell growth or viability, CCK-8 | 72 h | 23.1
C=CCn1c(-c2ccc([N+](=O)[O-])cc2)nc2ccc(C)cc21 | human Rhabdomyosarcoma cell | cell growth or viability, MTT | – | 86
O=C(/C=C(O)/C=C/c1ccccn1)/C=C/c1c[nH]c2ccccc12 | CHO-K1 | cell growth or viability, MTT | 72 h | 22.3

Structure (SMILES) | cell line | assay | conditions | IC50 [µM]
O=C(O)Cc1ccccc1Nc1c(Cl)cccc1Cl | RAW264.7 | reactive oxygen species, inhibitor | LPS-stimulated | 50.1
COc1cccc2c1C(=O)c1c(O)c3c(c(O)c1C2=O)C[C@@](O)(C(=O)CO)C[C@@H]3O[C@H]1C[C@H](N)[C@H](O)[C@H](C)O1 | CHO-K1 | cell growth or viability, SRB | 72 h | 6.2
COc1ccc(-c2nc3ccccc3[nH]2)cc1O | human Rhabdomyosarcoma cell | cell growth or viability, MTT | 48 h | 53.1
O=C(/C=C(O)/C=C/c1c[nH]c2ccccc12)/C=C/c1c[nH]c2ccccc12 | CHO-K1 | cell growth or viability, SRB | 72 h | 12.1
C[C@@H](Oc1cc(-c2cnn(C3CCNCC3)c2)cnc1N)c1c(Cl)ccc(F)c1Cl | Rh30 | cell growth or viability | 72 h | 0.99
O=C(Cn1ccnc1[N+](=O)[O-])NCc1ccccc1 | RAW264.7 | cell growth or viability, MTT | – | > 240
O=C1C=C(/C=C/c2cccnc2)N(CCCO)C(c2cccnc2)C1 (stereo not shown) | CHO-K1 | cell growth or viability, SRB | 72 h | > 75
CC(C)(C)Nc1c(-c2ccc(N)cc2)nc2ccccn12 | Vero | cell growth or viability, MTT | 48 h | 91
CCOc1ccc(-c2nc3ccccc3n2Cc2ccccc2)cc1 | human Rhabdomyosarcoma cell | cell growth or viability, MTT | – | 48.6
Cn1nnc2c(-c3ccccc3)ncn2c1=O | D54 | cell growth or viability, resazurin | 7 days | 7
COc1cc(/C=C/C(=O)CC(=O)/C=C/c2ccc(O)c(OC)c2)ccc1O | CHO-K1 | cell growth or viability, SRB | 72 h | 38.8
COc1ccccc1OCCNC[C@@H](O)COc1cccc2[nH]c3ccccc3c12 | NCI-H1299 | cell growth or viability, CCK-8 | – | 41.5
Cc1ccc2nc(-c3ccc(Cl)cc3Cl)[nH]c2c1 | human Rhabdomyosarcoma cell | cell growth or viability, MTT | 48 h | 29.9
O=C(/C=C(O)/C=C/c1ccc[nH]1)/C=C/c1ccc[nH]1 | CHO-K1 | cell growth or viability, SRB | 72 h | 11.7
COc1cc(Nc2nccc(-c3cnn4nc(OC)ccc34)n2)cc(C(F)(F)F)c1 | MKN-45 | cell growth or viability, ATP luminescence | – | 1.4
O=C(/C=C(/C=C/c1cccnc1)NCCCO)/C=C/c1cccnc1 | CHO-K1 | cell growth or viability, MTT | 72 h | > 75
COc1ccccc1/C=C/CNCC(O)COc1cccc2[nH]c3ccccc3c12 (stereo not shown) | NCI-H1299 | cell growth or viability, CCK-8 | 72 h | 7.2
O=C(/C=C(O)/C=C/c1cccs1)/C=C/c1c[nH]c2ccccc12 | CHO-K1 | cell growth or viability, SRB | 72 h | 11.1
Cn1c(-c2nnc(NC(=O)c3cc4c([nH]c5ccccc54)c(-c4ccccc4)n3)s2)cc2ccccc21 | HL-60 | cell growth or viability, MTT | 72 h | 33.2
Clc1ccc(-c2nc3ccccc3n2Cc2ccccc2)cc1 | human Rhabdomyosarcoma cell | cell growth or viability, MTT | – | 31.7
COc1ccccc1/C=C/CNCC(O)COc1ccncc1 (stereo not shown) | NCI-H1299 | cell growth or viability, CCK-8 | 72 h | 34.1
CCCNc1nc(NCCC)nc(Nc2ccc(Br)cc2)n1 | SK-BR-3 | cell growth or viability, SRB | 72 h | 22.5
COc1ccccc1NCC(O)COc1cccc2[nH]c3ccccc3c12 (stereo not shown) | NCI-H1299 | cell growth or viability, CCK-8 | 72 h | > 100
O=C(/C=C(O)/C=C/c1ccc2ccccc2n1)/C=C/c1c[nH]c2ccccc12 | CHO-K1 | cell growth or viability, MTT | 72 h | 41.6
